Test results from ChEMBL document CHEMBL4513216, “Probing the Open Global Health Chemical Diversity Library for Multistage-Active Starting Points for Next-Generation Antimalarials” (ACS Infect Dis, 2020).

experiment: Toxicity liver stage against HepG2, at 10uM; type: cell-based; set-up: test concentration 10 uM, cell line HepG2-A16-CD81EGFP; conditions: human, HepG2-A16-CD81EGFP cells; read-out: INHIBITION
Procedure, shortened: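 Uninfected HepG2-A16-CD81EGFP cells, 3 × 10^3 per well, 1536-well, plated on prespotted compound at 10 μM final, parasite-free screening media added to match infected plates; puromycin 10 μM positive, DMSO 0.5% negative; run in parallel with 48 h PbLuc assay at 37 °C, 5% CO2; viability by CellTiter-Glo luminescence, normalized to controls.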

SMILES | cytotoxicity at 10 µM [%]
c1cnc(-c2nn3c(CN4CCCCCC4)nnc3s2)cn1 | 10.8
COc1cccc(Nc2nc(C3CCCNC3)c3sc(C)c(C)n23)c1 (stereo unspecified) | -4.93
Cc1ccc(C(=O)N(C)CC(=O)N2CCCC2)c(C)c1 | -0.705
Cc1occc1C(=O)N1C[C@H](Oc2ccccn2)[C@H]2OCCC[C@H]21 | -110
c1ncn(CC2CCCN(Cc3noc(C4CC4)n3)C2)n1 (stereo unspecified) | 0.428
COc1cccc(C(=O)NCCCN2CCc3ccccc3C2)c1OC | 6.67
O=C1CCCc2occ(C(=O)N3CCCC4(CCNC4)C3)c21 (stereo unspecified) | 9.15
CC(=O)NCCNC(=O)c1cnc(-c2ccc(C)cc2C)s1 | -7.95
COc1cccc(NC(=O)CN(C(C)C)C2CC2)c1 | -2.83
Cc1cnn(CC2CCCN2C(=O)CCc2ccsc2)c1 (stereo unspecified) | -1.64
COCc1nc(CN2CCN(c3ccc(OC)cc3)C(=O)C2C)no1 (stereo unspecified) | 3.35
Cc1nc(CN2CCO[C@H]3[C@@H](Oc4ccccn4)CC[C@@H]32)cs1 | 2.4
CC(C)Sc1nnnn1C1CCCC1 | -8.61
CO[C@H]1CN(CC2CCOCC2)[C@@H]2CCCO[C@H]12 | -100
CN1CCN(Cc2nnc(C3CCN(C4CCCCC4)CC3)n2C)CC1 | 3.18
CCSC1=Nc2c(cnn2-c2ccc(Cl)cc2)C2=NCCCN12 | 8.49
CSc1ccc(-c2nc(CN3CCC(NC(C)=O)CC3)c(C)o2)cc1 | -2.76
CC(C)N(CC(N)=O)C(=O)c1cnc(-c2ccc3c(c2)OCO3)s1 | -5.92
NCC1Cc2cc(-c3nccc(N4CCC(O)CC4)n3)cc(Cl)c2O1 (stereo unspecified) | -4.33
COc1ccc(NC(=O)c2nc(C)sc2C)cn1 | -2.52
CNC(=O)C1CCN(C(=O)NCc2ccc(C)n2C)CC1 | -1.81
NC(=O)Cn1ccc(NC(=O)C2(c3ccc(F)cc3)CC2)n1 | -2.82
OCCC1CN(C2CCC2)CCN1C1CCCC1 (stereo unspecified) | -18.5

SMILES | cytotoxicity at 10 µM [%]
CN1CCC(n2nc(CC3CC3)nc2-c2ccc(F)cc2Cl)CC1 | -1.84
O=S(=O)(Cc1cccc2cccnc12)NC(CO)c1ccco1 (stereo unspecified) | 4.22
CC(Cn1ccnc1)NC(=O)NCCNC(=O)C(C)C (stereo unspecified) | -3.51
CN(C)C(=O)N1CCCC(C(=O)N(C)CCCc2cnn(C)c2)C1 (stereo unspecified) | -0.645
CC(C)NC(=O)[C@H](C)NC(=O)N1CCN(c2ccc(Cl)cc2)CC1 | 0.592
Cc1csc(CNC(=O)NCC(O)c2ccc(F)cc2F)n1 (stereo unspecified) | -10.8
Cc1n[nH]c(C)c1CN(C)C(C(=O)O)c1c(F)cccc1OC(C)C (stereo unspecified) | -56.1
Cc1cc(N2CCN(C3CCSCC3)CC2)n2nc(C)c(C)c2n1 | 0.0879
Cn1cc(C(C)(O)CNC(=O)c2cc(Br)cn2C)cn1 (stereo unspecified) | -51.1
Cc1ccc(CN(C)C(=O)c2n[nH]c(N)c2-c2ccccc2)o1 | -4.81
Cc1ccc(N2CCC(C(O)c3cccs3)CC2)nn1 (stereo unspecified) | -49.1
CN(Cc1ccco1)[C@@H]1CN(Cc2ccncc2)C[C@@H]2CCCO[C@@H]21 | 0.361
Cc1cc2nc(CN(C)c3ccccc3)cc(=O)n2o1 | 0.719
Fc1cnc(N2CC[C@@H](N3CCOCC3)[C@@H]2Cc2ccccc2)nc1 | 3.67
Cc1ccc(S(=O)(=O)Cc2noc([C@@H]3C[C@@H](O)CN3C)n2)cc1 | 0.847
CN(C)C(C(=O)N1CCC(N2CCSCC2)CC1)c1ccccc1F (stereo unspecified) | 9.22
Cc1nn(C)c2c(=O)n(C)c(NCC3CCCO3)nc12 (stereo unspecified) | 0.186
Cc1ncc2c(n1)C1(CCN(C(=O)C3CC3)CC1)OCC2 | 6.02
CCCC(=O)N1CCC(Nc2ncc(Br)cn2)CC1 | -8.69
COC(=O)COc1cccc(NS(=O)(=O)c2cc(C(=O)O)cs2)c1 | -5.25
Cc1nc2c(C(=O)O)cccc2n1-c1ccc(C(=O)N2CCCC2)o1 | -2.36
COc1ccc(C(=O)NCCNC(=O)c2scnc2Cl)cc1 | -16.8
CC(O)CC(C)(C)CNC(=O)Nc1cnn(-c2ccccc2F)c1 (stereo unspecified) | -3.27

SMILES | cytotoxicity at 10 µM [%]
CC(C(=O)N1CCn2cncc2C1)N1CCCC1 (stereo unspecified) | 6.38
COCC(C)NC(=O)c1cc(C)n(-c2cccc(OC)c2)c1C (stereo unspecified) | -13.9
CCCOc1ccc2c(c1)OCC(C(=O)NC(C)Cn1ccnc1)=C2 (stereo unspecified) | -4.03
NC(=O)C1CCN(C(=O)c2ccn(-c3ccc(F)cc3)n2)CC1 | -1.34
Cc1cc(CN2CC[C@H]3[C@H]2CCN3S(C)(=O)=O)oc1C | -1.69
CC(=O)N(C)Cc1cncc(C2CCCN2C2CCOCC2)n1 (stereo unspecified) | -5.34
O=C1NCCCCC1NC(=O)C1(c2ccc3c(c2)OCCO3)CCCC1 (stereo unspecified) | 0.969
CS(=O)(=O)N1CCOCC12CCN(Cc1ccoc1)CC2 | 7.81
CN1CSC[C@H]1C(=O)N1CCC(CCc2ccccc2)CC1 | 3.23
O=C(NCC1CCOC1)c1cc(-c2cccc(Cl)c2)[nH]n1 (stereo unspecified) | -1.74
CC1CN(C(=O)c2ccnc(-n3cncn3)c2)c2ccccc2S1 (stereo unspecified) | -5.69
O=C(NCCCO)c1nnsc1-c1ccc(Cl)cc1 | 4.62
Cc1cc(NCCN)nc(-c2ccccc2O)n1 | 7.61
CCn1nnc2c1C(COC)CN(Cc1cccs1)C2 (stereo unspecified) | -16.5
O=C(c1ccc(-c2ccc(O)nc2)s1)N1CCCCCC1 | 4.51
Cn1cnnc1S(=O)(=O)Cc1cc(Cl)c2c(c1)OCO2 | -36.6
O=C(Nc1ccc(OC(F)F)cc1)N1CCC(c2nnc[nH]2)CC1 | 7.25
O=C(CC1CCCCC1)N1CCN(C(=O)NCc2ccccn2)CC1 | -4.02
Cc1cc(NC(=O)CNC(C)(C)c2ccccc2)on1 | -8.18
CC(C)CC(=O)Nc1ccc2c(c1)ncn2CC(=O)NCCN(C)C | -7.58
Cc1cn2c(n1)CCC(NC(=O)CCn1cncn1)C2 (stereo unspecified) | -5.72
O=C(c1cnccn1)N1C[C@@H]2C[C@@H](c3nc(C4CC4)cs3)O[C@@H]2C1 | -118
CC(=O)N1CCCC1c1nc(C)cc(-c2ccc(F)cc2)n1 (stereo unspecified) | 9.88

SMILES | cytotoxicity at 10 µM [%]
COc1ccccc1C(=O)N1CC(=O)N(CC(C)C)CC(O)C1 (stereo unspecified) | 4.37
Cc1cc(=O)[nH]c(=O)n1Cc1ccccc1 | -42.6
Cc1nc[nH]c1C(=O)N1CCCC2(C1)C(=O)N(C)c1ccccc12 (stereo unspecified) | -6.01
CNS(=O)(=O)c1cnccc1N1CCN(C(C)C)CC1 | -2.02
Cc1oc(CNC(=O)Cc2cccc(OC(F)F)c2)cc1C(=O)O | 7.04
CCOc1ncnc2c1CCN(C(=O)CN(C)C)CC2 | -5.12
Cc1cccc(C)c1OC1CN(C(=O)C2CCCN(C(=O)N(C)C)C2)C1 (stereo unspecified) | -0.545
CCN1CCOCC12CCN(c1nccs1)CC2 | -107
Cn1nc(CNC(=O)CN2C(=O)CCC2=O)cc1C1CC1 | 2.89
Cc1cccc(-c2noc(CN3CCOCC3C)n2)c1 (stereo unspecified) | -11.9
CCc1nc(CN2CCCN(Cc3noc(C4CC4)n3)CC2)cs1 | -7.35
Cc1nnc2n1CCN(CCC(=O)Nc1sccc1C#N)C2 | -2.28
O=C(C1CCC1)N1C[C@@H](c2ccsc2)[C@@H]2CN(C3CCCC3)CC[C@@H]21 | -1.51
COCC(O)CN(C)c1ccnc2ccc(Cl)cc12 (stereo unspecified) | -5.93
O=C(O)C(c1cccc2c1OCC2)N1CCC(N2CCCC2)CC1 (stereo unspecified) | 8.12
COc1cccc(F)c1CN1CCC(c2nccc(C)n2)C1 (stereo unspecified) | 5.29
CC(C)c1nc(C2CCCN(C(=O)CCCn3cccn3)C2)no1 (stereo unspecified) | -1.36
COCCNC(=O)[C@H]1C[C@@H]2CCN(Cc3nccs3)C[C@H]2O1 | -68.2
Cc1ccc(CN2CCN(CC(=O)Nc3ccc4nsnc4c3)CC2)o1 | -17.5
CC(C)N1CCC(Cc2cnc(-c3cccc(C(=O)O)c3)cn2)C1 (stereo unspecified) | -2.27
Cc1cccc(CC(=O)NS(=O)(=O)c2ccc(F)c(F)c2)c1 | -5.23
CN(C)CCNC(=O)c1cc2c(s1)CCN2S(C)(=O)=O | 0.705
CN(C)CCN1CCC2(CCCN(Cc3cccn3C)C2)C1=O (stereo unspecified) | -114

SMILES | cytotoxicity at 10 µM [%]
O=C(NCCCF)N1CCC(n2ccc(C(F)(F)F)n2)CC1 | -5.29
CNS(=O)(=O)c1ccc(CNC(=O)N2CCOC(C)C2)cc1 (stereo unspecified) | 9.15
CN1C(=O)C2(CCN(CC3CCC3)C2)c2ccccc21 (stereo unspecified) | -71.3
O=C(O)C1(n2ccc(-c3ccco3)n2)CCN(Cc2ccccn2)CC1 | -137
CC(C)Oc1cccc(CC(=O)NC2CCN(CC(N)=O)CC2)c1 | 3.05
CCN1CCCC(O)(CN(C)Cc2ccccc2F)C1 (stereo unspecified) | -6.43
CN(C)C[C@@H]1C[C@@H]2CN(c3ncc(F)cn3)CC[C@@H]2N1C | 4.53
Cc1n[nH]c(CN2CCN(C(=O)C3CCC3)[C@@H]3CS(=O)(=O)C[C@@H]32)n1 | -10.8
O=C(NCc1ccc2c(c1)OCO2)c1ccccc1C1CCNC1 (stereo unspecified) | -3.6
Cc1noc(C)c1CN1CCCC2(C1)CN(c1nncs1)CCO2 (stereo unspecified) | 0.922
CN(Cc1ccncc1)C(=O)c1ccc2c(c1O)OC(C)(C)C2 | 1.95
CCc1nc(CN2CCCC(NCc3nnc(C4CC4)o3)C2)no1 (stereo unspecified) | -5.73
Cn1cc(CN2CCc3c(nc(-c4ccccn4)[nH]c3=O)C2)cn1 | -5.05
CN(C)S(=O)(=O)CCCN1CCc2c(ncn2C2CC2)C1 | -10.5
CCC1(O)CCCN(c2ncnc3c2c(C)nn3C)C1 (stereo unspecified) | 2.14
Cc1cn(CC(=O)NCC(=O)NC2CC2)c2ccccc12 | -0.966
Cn1nc2c(cc1=O)CN(CCOc1ccccc1C#N)CC2 | 18
CCC(CNC(=O)Cc1c(C)noc1C)N1CCCC1 (stereo unspecified) | -46.3
Cc1nc(-c2nnc[nH]2)sc1C(=O)N1CCCC1CC(C)(C)C (stereo unspecified) | 12.1
